# Measurements published in PubChem BioAssay AID624306 (The Scripps Research Institute Molecular Screening Center, 2012).
# The source made the active and inactive calls.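 Rule for the calls: active = inhibition of insulin-degrading enzyme persists after dilution, judged irreversible; inactive = inhibition lost or reduced after dilution, judged reversible.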
# Target: Insulin-degrading enzyme (Homo sapiens) (UniProt P14735)
# Test: reversibility of cysteine-free IDE inhibition, late-stage follow-up, mechanism study for IDE inhibitor project, biochemical, cysteine-free mutant, FRET1 fluorogenic peptide (AID 624306)
# Settings: recombinant cysteine-free IDE, FRET1 fluorescence
# Summary of the method: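 System: Mutant insulin-degrading enzyme (IDE) | Input: Mutant IDE at 1 nM in the well | Also added: Substrate 1 µM | Dosing: Top compound dose 100 µM | Times: Kinetic reads every 2 min over 2 h, room temperature | Technique: Fluorescence at 335/385 nm | Controls: Vehicle (high) and no-enzyme (low) wells | Replication: Triplicate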
# Insulin-degrading enzyme (Homo sapiens), sequence (P14735 whole entry, looked up): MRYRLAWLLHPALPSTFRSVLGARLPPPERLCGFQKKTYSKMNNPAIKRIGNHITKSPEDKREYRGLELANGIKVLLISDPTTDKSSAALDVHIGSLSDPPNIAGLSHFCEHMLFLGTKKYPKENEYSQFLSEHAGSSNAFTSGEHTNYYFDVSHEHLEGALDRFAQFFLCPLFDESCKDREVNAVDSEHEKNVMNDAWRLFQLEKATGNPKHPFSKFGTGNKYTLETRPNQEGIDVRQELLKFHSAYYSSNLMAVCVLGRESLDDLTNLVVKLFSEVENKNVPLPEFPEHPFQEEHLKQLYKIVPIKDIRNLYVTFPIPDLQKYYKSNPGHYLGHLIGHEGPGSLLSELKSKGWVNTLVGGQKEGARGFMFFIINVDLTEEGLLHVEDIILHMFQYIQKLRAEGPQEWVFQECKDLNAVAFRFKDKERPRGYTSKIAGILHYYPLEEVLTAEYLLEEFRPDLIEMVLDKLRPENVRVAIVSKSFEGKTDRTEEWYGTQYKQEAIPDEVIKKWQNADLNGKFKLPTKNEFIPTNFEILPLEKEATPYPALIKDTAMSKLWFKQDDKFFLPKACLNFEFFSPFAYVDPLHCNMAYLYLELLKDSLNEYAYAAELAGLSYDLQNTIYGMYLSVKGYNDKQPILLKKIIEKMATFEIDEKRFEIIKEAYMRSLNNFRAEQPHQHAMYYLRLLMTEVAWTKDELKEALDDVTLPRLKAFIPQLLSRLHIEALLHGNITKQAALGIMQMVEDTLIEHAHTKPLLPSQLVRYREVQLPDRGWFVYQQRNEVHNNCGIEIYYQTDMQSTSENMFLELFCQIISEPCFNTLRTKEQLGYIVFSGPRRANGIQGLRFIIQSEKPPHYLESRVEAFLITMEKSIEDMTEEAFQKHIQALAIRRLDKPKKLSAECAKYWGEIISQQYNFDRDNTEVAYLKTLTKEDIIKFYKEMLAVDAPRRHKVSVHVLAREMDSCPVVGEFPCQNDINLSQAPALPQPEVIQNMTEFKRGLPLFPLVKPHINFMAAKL
row,SMILES,outcome
1,COc1cccc(-c2nnc(SCc3nc4ccccc4[nH]3)n2Cc2ccco2)c1,inactive
2,O=C(O)c1ccccc1NS(=O)(=O)c1cccc(-n2sc3ccccc3c2=O)c1,active
3,COc1ccc(C(=O)N2CCN(C(=O)C3COc4ccccc4O3)CC2)cc1OC (stereo not given),inactive
4,O=C(Nc1cccc(C(F)(F)F)c1)c1csc(-c2ccncc2)n1,inactive
5,Cn1c(=O)c(C(=O)CN2CCCc3ccccc32)c(N)n(Cc2ccccc2)c1=O,inactive
6,Clc1cccc(-c2nnc(SCc3nc4ccccc4[nH]3)n2Cc2ccco2)c1,inactive
7,O=c1c2ccccc2sn1-c1cc(S(=O)(=O)N2CCOCC2)ccc1N1CCOCC1,active
8,Cc1cccc(-c2nnc(SCc3nc4ccccc4[nH]3)n2Cc2ccco2)c1,inactive
9,COc1cc(/C=C2\SC(=S)N(NC(C)=O)C2=O)ccc1OC(=O)c1ccco1,inactive
10,Cc1c(CCC(=O)NCCCn2ccnc2)c(=O)oc2cc3oc4c(c3cc12)CCCC4,inactive
